Data: ChEMBL document CHEMBL5325511, “Discovery of N-(4-(Aminomethyl)phenyl)-5-methylpyrimidin-2-amine Derivatives as Potent and Selective JAK2 Inhibitors” (ACS Med Chem Lett, 2023)
Activity calls are given as the source filed them. No cut-off for these calls is given here.

Experiments:
BaF3 [1] = experiment: Inhibition of JAK2/STAT signaling pathway in mouse BaF3 cells harbouring JAK2 V617F mutant assessed as reduction in STAT3 phosphorylation by Western blot analysis; type: cell-based; conditions: dose 10-1000 nM
In short: (§1)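 Ba/F3 JAK2V617F cells treated with compound at increasing concentrations. Phosphorylation levels of JAK2, STAT3, STAT5 and AKT assessed by Western blot.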

[2] = target: Tyrosine-protein kinase Lyn (Homo sapiens) (UniProt P07948); experiment: Inhibition of LYN (unknown origin)
Sequence of Tyrosine-protein kinase Lyn (Homo sapiens) (P07948 2-512 limits assumed): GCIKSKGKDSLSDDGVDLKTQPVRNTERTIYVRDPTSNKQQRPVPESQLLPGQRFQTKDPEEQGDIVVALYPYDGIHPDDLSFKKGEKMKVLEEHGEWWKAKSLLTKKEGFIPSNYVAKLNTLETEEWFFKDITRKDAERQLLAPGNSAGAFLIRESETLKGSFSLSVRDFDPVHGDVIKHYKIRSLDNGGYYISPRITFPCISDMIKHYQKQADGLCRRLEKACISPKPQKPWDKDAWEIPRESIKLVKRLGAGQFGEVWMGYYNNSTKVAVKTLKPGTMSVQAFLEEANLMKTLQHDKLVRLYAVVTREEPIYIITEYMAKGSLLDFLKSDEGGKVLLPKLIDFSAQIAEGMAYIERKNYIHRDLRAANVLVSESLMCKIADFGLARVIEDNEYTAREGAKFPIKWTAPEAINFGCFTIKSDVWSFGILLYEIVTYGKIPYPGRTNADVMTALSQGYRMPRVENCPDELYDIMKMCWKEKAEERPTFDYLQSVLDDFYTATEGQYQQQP
In short: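 Kinase panel profiling (KinaseProfile, run by an outside contractor). The inhibitor was tested at 1 μM in duplicate against DMSO control. The value is % control, the percentage of kinase activity remaining.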

[3] = target: Tyrosine-protein kinase JAK2 (Homo sapiens, UniProt O60674); experiment: Inhibition of JAK2 (unknown origin) in presence of Mg/ATP mixture by [gamma p33]-ATP based radiometric assay
Sequence of Tyrosine-protein kinase JAK2 (O60674 whole entry): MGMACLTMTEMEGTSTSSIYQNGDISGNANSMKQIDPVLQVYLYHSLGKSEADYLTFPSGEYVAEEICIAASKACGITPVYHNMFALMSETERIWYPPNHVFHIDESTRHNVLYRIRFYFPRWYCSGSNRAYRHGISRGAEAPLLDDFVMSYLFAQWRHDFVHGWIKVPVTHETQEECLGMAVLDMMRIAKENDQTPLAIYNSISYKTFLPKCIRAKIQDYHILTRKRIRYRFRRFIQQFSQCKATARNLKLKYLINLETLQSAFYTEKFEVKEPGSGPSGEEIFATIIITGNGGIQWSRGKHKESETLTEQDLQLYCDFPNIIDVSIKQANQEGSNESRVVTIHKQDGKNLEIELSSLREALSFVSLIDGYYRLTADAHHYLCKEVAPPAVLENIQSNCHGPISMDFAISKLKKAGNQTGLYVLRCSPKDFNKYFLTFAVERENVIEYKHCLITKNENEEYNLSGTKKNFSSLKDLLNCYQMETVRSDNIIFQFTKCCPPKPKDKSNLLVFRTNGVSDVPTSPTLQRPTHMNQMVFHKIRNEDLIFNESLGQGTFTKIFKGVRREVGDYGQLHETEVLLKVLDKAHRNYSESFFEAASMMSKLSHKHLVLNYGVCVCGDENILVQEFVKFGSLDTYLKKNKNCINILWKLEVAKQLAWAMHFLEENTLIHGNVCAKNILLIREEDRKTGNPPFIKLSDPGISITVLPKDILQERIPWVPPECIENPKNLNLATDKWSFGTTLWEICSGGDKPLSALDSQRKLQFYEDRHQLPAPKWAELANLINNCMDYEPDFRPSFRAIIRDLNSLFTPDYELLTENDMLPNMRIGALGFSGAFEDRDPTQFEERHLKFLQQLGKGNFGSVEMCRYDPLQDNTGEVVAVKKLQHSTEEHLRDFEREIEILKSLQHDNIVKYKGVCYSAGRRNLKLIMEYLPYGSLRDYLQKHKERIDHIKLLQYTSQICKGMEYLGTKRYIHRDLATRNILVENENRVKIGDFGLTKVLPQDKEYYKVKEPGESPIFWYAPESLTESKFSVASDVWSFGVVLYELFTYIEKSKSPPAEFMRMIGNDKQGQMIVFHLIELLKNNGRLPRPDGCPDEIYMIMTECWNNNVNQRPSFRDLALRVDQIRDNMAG
In short: (§2)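 IC50 values determined by Eurofins Discovery.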

[4] = Oral bioavailability in Sprague-Dawley rat at 5 mg/kg measured upto 24 hrs by LC-MS/MS analysis; type: ADME, organism-based; conditions: in vivo
In short: (§3)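 Sprague–Dawley rats, n = 5 per group, dosed at 5 mg/kg as a solution in 2% ethanol and 1% Tween 80, pH 5.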

[5] = Cmax in Sprague-Dawley rat at 5 mg/kg, po measured upto 24 hrs by LC-MS/MS analysis; type: ADME, organism-based; parameters: dose 5 mg/kg, time < 24 hrs, route po; conditions: in vivo, 24 h
In short: (§4)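 Sprague–Dawley rats, n = 5, dosed at 5 mg/kg as a solution in 2% ethanol and 1% Tween 80, pH 5.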

[6] = target: Tyrosine-protein kinase JAK1 (Homo sapiens, UniProt P23458); experiment: Inhibition of JAK1 (unknown origin) in presence of Mg/ATP mixture by [gamma p33]-ATP based radiometric assay; in short: as §2
Sequence of Tyrosine-protein kinase JAK1 (P23458 whole entry): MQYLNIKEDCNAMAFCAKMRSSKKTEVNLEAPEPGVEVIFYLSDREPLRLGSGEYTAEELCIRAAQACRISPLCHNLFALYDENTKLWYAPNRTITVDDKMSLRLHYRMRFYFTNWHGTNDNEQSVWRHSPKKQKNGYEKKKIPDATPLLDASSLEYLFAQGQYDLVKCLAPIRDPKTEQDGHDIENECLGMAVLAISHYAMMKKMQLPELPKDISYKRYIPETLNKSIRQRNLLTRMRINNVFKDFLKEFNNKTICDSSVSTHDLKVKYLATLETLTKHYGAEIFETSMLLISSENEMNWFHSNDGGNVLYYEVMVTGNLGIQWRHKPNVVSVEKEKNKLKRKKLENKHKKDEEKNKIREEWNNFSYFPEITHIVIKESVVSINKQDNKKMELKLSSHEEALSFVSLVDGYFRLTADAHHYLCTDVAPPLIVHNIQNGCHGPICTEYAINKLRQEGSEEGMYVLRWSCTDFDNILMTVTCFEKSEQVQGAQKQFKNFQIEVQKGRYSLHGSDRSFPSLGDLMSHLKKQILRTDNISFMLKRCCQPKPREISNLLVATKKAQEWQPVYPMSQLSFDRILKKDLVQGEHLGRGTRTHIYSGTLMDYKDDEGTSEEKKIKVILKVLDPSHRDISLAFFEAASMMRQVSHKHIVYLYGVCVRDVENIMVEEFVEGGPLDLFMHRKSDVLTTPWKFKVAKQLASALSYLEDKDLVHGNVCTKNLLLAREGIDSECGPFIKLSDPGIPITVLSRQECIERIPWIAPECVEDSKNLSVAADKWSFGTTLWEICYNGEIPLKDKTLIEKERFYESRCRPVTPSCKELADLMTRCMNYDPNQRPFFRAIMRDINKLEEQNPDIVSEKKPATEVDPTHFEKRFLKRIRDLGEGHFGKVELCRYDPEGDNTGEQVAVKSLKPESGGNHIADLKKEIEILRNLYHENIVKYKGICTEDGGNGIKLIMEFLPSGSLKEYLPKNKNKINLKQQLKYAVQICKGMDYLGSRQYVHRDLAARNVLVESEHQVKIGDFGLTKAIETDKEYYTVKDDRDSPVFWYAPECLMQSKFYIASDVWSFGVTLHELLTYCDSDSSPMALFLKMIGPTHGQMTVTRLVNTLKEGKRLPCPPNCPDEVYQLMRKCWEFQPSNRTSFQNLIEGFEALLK

BaF3 [7] = experiment: Inhibition of JAK2/STAT signaling pathway in mouse BaF3 cells harbouring JAK2 V617F mutant assessed as reduction in JAK2 phosphorylation by Western blot analysis; type: cell-based; conditions: dose 10-1000 nM; in short: as §1
[8] = Clearance in Sprague-Dawley rat at 5 mg/kg, po measured upto 24 hrs by LC-MS/MS analysis; type: ADME, organism-based; conditions: in vivo; in short: as §4
[9] = target: T1, Tyrosine-protein kinase JAK3 (Homo sapiens, UniProt P52333); experiment: Inhibition of JAK3 (unknown origin) in presence of Mg/ATP mixture by [gamma p33]-ATP based radiometric assay
T1 sequence (P52333 whole entry): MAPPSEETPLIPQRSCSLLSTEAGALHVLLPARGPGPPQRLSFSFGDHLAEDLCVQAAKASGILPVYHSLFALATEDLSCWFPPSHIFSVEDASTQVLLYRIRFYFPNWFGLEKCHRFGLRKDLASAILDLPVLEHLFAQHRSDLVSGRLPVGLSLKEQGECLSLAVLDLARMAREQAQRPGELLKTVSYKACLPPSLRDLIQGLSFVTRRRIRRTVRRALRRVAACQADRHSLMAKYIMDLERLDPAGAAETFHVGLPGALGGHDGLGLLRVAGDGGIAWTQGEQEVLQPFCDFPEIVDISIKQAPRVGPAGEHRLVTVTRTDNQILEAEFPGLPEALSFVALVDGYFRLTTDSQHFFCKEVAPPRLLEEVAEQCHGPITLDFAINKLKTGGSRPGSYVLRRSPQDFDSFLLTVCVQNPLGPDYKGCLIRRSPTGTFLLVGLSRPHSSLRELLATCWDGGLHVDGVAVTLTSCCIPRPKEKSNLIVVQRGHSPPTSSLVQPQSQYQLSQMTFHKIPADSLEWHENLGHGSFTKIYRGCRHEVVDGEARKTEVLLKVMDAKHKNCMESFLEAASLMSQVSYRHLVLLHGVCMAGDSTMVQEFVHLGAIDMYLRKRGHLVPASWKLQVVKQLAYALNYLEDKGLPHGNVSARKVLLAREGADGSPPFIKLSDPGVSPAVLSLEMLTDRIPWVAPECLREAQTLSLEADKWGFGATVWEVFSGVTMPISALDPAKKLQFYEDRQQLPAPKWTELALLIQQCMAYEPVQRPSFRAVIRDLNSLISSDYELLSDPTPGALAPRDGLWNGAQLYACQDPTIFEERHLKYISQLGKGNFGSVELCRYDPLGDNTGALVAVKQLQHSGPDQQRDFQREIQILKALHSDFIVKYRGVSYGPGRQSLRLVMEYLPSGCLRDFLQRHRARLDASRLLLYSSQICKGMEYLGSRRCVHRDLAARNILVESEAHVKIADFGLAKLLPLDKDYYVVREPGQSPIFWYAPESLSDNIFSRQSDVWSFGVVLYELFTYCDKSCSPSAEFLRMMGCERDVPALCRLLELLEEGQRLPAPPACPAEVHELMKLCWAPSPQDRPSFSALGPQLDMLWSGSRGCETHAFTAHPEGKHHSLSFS

BaF3 [10] = experiment: Inhibition of JAK2/STAT signaling pathway in mouse BaF3 cells harbouring JAK2 V617F mutant assessed as reduction in STAT5 phosphorylation by Western blot analysis; type: cell-based; conditions: dose 10-1000 nM; in short: as §1
[11] = AUC(0 to t) in Sprague-Dawley rat at 5 mg/kg, po measured upto 24 hrs by LC-MS/MS analysis; type: ADME, organism-based; parameters: time < 24 hrs, dose 5 mg/kg, route po; conditions: in vivo; in short: as §4
[12] = Tmax in Sprague-Dawley rat at 5 mg/kg, po measured upto 24 hrs by LC-MS/MS analysis; type: ADME, organism-based; conditions: in vivo, po, 5 mg/kg, 24 h; in short: as §3

## C=CS(=O)(=O)NCc1ccc(Nc2ncc(C)c(-c3cnn(C(C)C)c3)n2)cc1
BaF3 [1]
  inhibition: Dose-Dependent Effect
[2]
  inhibition: Active
[3]
  IC50: 0.005 µM
[4]
  bioavailability: 41.1%
[5]
  Cmax: 0.1214 µg/mL
[6]
  IC50: 0.193 µM
BaF3 [7]
  inhibition: Dose-Dependent Effect
[8]
  CL: 17.7 L/h/kg
[9]
  IC50: 0.273 µM
BaF3 [10]
  inhibition: Dose-Dependent Effect
[11]
  AUCt: 3.5179 µg·h/mL
[12]
  Tmax: 1.4 h
